Results taken from ChEMBL document CHEMBL5030531, “Synthetic Glycolipids as Molecular Vaccine Adjuvants: Mechanism of Action in Human Cells and In Vivo Activity” (J Med Chem, 2021).
Calls of active or inactive are those of the source. The calls are words filed in the database; no cut-off is given here.

Experiments:
[1] = target: Toll-like receptor 4 (Homo sapiens) (UniProt O00206); assay: Antagonist activity at human TLR4 in LPS-stimulated HEK-Blue hTLR4 cells assessed as inhibition of LPS-induced SEAP production at 0.1 to 25 uM incubated for 18 hrs by QUANTI-blue assay; conditions: dose 0.1-25 µM
Chain of Toll-like receptor 4 (Homo sapiens) (O00206 whole entry): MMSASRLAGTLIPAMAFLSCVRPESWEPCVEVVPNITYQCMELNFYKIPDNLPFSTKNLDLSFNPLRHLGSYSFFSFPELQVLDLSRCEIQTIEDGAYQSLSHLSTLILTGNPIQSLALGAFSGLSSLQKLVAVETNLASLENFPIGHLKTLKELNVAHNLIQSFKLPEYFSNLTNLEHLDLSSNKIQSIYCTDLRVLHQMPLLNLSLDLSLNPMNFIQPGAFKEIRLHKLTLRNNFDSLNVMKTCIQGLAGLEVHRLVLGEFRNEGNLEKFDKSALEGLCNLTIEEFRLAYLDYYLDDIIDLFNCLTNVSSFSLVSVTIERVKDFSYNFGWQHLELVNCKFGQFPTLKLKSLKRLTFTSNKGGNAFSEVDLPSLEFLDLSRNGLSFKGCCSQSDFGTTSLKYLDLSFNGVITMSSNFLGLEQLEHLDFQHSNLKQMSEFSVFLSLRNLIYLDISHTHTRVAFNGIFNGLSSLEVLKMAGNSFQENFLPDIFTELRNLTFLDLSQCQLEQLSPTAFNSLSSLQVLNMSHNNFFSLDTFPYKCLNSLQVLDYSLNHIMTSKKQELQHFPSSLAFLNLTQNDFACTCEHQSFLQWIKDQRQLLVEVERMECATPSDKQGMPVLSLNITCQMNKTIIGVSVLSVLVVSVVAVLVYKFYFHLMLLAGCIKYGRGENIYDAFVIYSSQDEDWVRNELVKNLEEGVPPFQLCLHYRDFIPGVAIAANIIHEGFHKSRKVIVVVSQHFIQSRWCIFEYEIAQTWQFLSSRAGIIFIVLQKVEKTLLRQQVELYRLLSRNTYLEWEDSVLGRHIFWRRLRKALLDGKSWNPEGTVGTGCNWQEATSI

[2] = target: T1, Nuclear factor NF-kappa-B complex (Homo sapiens) (UniProt Q00653+P19838+Q04206); assay: Activation of NF-kappaB in LPS-stimulated HEK-Blue hTLR4 cells assessed as increase in release of SEAP reporter protein level at 0.1 to 25 uM incubated for 18 hrs by QUANTI-blue assay; type: cell-based; conditions: dose 0.1-25 µM
T1 sequence (P19838 whole entry, looked up): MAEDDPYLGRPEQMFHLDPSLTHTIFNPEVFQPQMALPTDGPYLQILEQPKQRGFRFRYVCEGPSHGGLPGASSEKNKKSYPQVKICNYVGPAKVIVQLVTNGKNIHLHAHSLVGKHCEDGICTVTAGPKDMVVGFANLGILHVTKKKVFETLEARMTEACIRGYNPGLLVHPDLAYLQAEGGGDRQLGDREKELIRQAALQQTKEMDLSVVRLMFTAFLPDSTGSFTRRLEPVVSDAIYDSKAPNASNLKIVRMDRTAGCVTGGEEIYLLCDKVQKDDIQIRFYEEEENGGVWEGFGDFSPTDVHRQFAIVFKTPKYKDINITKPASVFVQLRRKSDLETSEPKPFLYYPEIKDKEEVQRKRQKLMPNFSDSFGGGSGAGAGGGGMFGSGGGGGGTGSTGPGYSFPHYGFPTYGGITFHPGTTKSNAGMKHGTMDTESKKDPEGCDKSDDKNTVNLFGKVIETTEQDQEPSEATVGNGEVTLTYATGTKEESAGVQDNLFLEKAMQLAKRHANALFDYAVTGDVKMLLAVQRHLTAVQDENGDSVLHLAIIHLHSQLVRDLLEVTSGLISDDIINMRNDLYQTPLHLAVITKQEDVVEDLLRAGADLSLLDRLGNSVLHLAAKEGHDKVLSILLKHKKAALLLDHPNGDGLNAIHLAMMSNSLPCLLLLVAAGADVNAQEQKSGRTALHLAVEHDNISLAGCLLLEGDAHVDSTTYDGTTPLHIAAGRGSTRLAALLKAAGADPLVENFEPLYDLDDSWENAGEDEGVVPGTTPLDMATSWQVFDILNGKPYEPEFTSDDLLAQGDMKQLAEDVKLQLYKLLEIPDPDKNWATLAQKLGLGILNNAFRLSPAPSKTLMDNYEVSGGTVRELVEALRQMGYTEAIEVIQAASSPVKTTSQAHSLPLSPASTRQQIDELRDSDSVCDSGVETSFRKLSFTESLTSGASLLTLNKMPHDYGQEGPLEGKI
T1 sequence (Q00653 whole entry, looked up): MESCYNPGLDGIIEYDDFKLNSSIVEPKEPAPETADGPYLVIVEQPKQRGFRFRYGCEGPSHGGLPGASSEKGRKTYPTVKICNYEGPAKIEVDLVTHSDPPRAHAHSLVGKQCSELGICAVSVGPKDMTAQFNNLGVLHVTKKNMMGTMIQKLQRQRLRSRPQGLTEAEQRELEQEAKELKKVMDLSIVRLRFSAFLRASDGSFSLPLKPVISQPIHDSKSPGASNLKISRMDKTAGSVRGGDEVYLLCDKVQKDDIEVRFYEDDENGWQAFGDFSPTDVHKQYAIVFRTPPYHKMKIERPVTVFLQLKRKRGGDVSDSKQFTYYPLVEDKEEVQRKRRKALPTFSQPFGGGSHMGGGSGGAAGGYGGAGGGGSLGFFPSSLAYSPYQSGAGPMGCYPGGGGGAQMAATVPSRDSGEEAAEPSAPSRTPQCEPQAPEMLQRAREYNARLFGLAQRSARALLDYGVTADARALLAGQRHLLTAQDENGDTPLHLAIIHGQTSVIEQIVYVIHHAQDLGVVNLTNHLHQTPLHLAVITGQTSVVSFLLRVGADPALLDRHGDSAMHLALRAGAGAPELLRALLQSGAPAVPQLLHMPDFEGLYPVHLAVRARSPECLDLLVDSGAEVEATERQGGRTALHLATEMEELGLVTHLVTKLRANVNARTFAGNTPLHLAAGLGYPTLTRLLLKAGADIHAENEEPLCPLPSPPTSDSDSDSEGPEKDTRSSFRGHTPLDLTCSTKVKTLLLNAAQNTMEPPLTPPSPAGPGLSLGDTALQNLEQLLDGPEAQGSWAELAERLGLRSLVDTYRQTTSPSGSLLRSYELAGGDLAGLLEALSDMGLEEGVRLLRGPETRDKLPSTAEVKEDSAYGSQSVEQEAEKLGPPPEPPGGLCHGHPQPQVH
T1 sequence (Q04206 whole entry, looked up): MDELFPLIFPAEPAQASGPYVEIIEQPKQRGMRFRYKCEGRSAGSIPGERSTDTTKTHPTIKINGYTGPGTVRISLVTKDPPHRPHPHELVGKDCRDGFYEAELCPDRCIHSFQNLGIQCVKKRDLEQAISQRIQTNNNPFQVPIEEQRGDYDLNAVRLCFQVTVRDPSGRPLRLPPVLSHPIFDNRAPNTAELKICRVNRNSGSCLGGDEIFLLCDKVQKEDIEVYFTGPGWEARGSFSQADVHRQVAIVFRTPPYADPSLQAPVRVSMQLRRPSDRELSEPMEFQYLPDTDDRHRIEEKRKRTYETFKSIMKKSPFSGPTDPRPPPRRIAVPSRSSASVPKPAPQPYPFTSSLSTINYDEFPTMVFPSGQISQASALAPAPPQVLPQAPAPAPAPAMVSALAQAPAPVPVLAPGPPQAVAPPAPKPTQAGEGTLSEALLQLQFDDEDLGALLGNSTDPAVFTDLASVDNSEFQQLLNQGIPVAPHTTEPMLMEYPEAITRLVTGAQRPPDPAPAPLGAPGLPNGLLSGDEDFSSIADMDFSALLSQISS
In short: (§1)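 HEK-Blue hTLR4 cells (HEK293 with CD14, TLR4, MD-2 and NF-κB/AP-1-driven SEAP) in DMEM/10% FBS, seeded overnight (37 °C, 5% CO2), washed, then exposed to compound 0.1–25 μM in fresh medium for 18 h. SEAP in supernatant read with QUANTI-Blue substrate (0.5–4 h, RT) at OD 630 nm. Normalized to 100 ng/mL S. minnesota smooth LPS; mean percentage of three independent experiments.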

HEK-Blue hTLR4 [3] = assay: Activation of AP-1 in LPS-stimulated HEK-Blue hTLR4 cells assessed as increase in release of SEAP reporter protein level at 0.1 to 25 uM incubated for 18 hrs by QUANTI-blue assay; type: cell-based; conditions: Homo sapiens, dose 0.1-25 µM
In short: as §1

Macrophage [4] = assay: Induction of IL-1beta production in human THP-1 derived macrophages assessed as secretion of IL-1beta mature form in supernatant at 20 uM measured up to 18 hrs by ELISA; type: functional, tissue-based; conditions: time hrs <=18
In short: (§2)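 Differentiated THP-1 macrophages treated with compound at 20 μM (S-LPS, R-LPS 100 ng/mL; MPLA 1 μg/mL) for 3, 6 and 18 h. IL-1β measured by ELISA in both cell lysates and supernatants; n = 3, one-way ANOVA versus untreated.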

[5] = target: T2, Toll-like receptor 4/MD-2 (Homo sapiens) (UniProt O00206+Q9Y6Y9); assay: Binding affinity to NTA sensor chip immobilized recombinant human TLR4/MD2 assessed as maximum response by surface plasmon resonance analysis; type: protein-complex assay; conditions: filed as agonist
In short: (§3)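 Recombinant human TLR4/MD2 complex (20 μg/mL in 10 mM sodium acetate pH 4.0) amine-coupled to NTA chip after NiCl2 and EDC/NHS activation, ethanolamine-blocked. Analytes sonicated 15 min and diluted in PBS-P+ with 5% DMSO, injected over the series 4.34–69.50 μM or 5.34–85.50 μM. Regeneration 50 mM NaOH. Kinetics fitted to 1:1 model after solvent correction.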

[6] = target: Myeloid differentiation primary response protein MyD88 (Homo sapiens) (UniProt Q99836); assay: Activation of MyD88 dependent pathway in human THP-1 derived macrophages assessed as increase in NF-kappaB p65 phosphorylation at 10 uM measured after 1 hr by immunoblotting analysis; type: tissue-based; conditions: Macrophage, filed as activator
Chain of Myeloid differentiation primary response protein MyD88 (Homo sapiens) (Q99836 whole entry): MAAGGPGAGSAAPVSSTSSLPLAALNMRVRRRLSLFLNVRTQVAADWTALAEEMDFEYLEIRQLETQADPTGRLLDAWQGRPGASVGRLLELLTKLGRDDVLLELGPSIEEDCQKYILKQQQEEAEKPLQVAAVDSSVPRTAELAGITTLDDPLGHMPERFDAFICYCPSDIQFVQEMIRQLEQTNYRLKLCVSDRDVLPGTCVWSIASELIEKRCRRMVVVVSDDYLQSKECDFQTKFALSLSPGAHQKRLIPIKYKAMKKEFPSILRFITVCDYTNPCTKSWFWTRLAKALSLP
In short: (§4)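 PMA-differentiated THP-1 macrophages treated with compound at 10 μM (S-LPS 100 ng/mL, MPLA 1 μg/mL as references) and harvested at set times. RIPA lysates with protease/phosphatase inhibitors separated by SDS-PAGE, transferred to PVDF and probed for phospho-p65 (Ser536) and phospho-p38 (Thr180/Tyr182) with β-actin as loading control. Detection by chemiluminescence, densitometry; representative of at least two experiments.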

[7] = Toxicity in C57BL/6 […] assessed as effect on body weight at 10 ug measured daily for 7 days; conditions: mouse, in vivo, 168 h; dose 10 µg, time 7 day
In short: (§5)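 Six-week-old female C57BL/6 mice were injected subcutaneously in the flank with 10 μg adjuvant in 50 μL PBS. Mice were monitored and weighed daily for 7 days, with injection-site response and alertness noted. Group size is n = 3 per treatment in the methods and n = 4 in the figure legend.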

[8] = target: Myeloid differentiation primary response protein MyD88 (Homo sapiens) (UniProt Q99836); assay: Activation of MyD88 dependent pathway in human THP-1 derived macrophages assessed as increase in MAPK p38 phosphorylation at 10 uM measured after 1 hr by immunoblotting analysis; type: tissue-based; conditions: Macrophage, filed as activator
In short: as §4

[9] = target: Myeloid differentiation primary response protein MyD88 (Homo sapiens) (UniProt Q99836); assay: Activation of MyD88 dependent pathway in human THP-1 derived macrophages assessed as increase in IL-1 beta secretion measured after 18 hrs by ELISA; conditions: Macrophage, filed as activator
In short: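 THP-1 cells differentiated with PMA 25 ng/mL for 72 h, then rested 24 h in fresh medium before stimulation with compound (range 0.1–1 to 10–25 μM) in RPMI/10% FBS for 18 h. S-LPS and MPLA used as references. TNFα, IL-1β, IL-6 in supernatants quantified by sandwich ELISA at 450 nm (570 nm correction).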

Macrophage [10] = assay: Activation of TRIF dependent pathway in human THP-1 derived macrophages assessed as increase in RSAD2 expression measured after 6 hrs; type: tissue-based
In short: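 RSAD2 mRNA in differentiated THP-1 macrophages after compound at 10 μM, measured by RT-qPCR (annealing 60 °C) with β-actin housekeeping gene. Expressed as ΔΔCt fold change versus untreated cells; n = 3, Wilcoxon test.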

HEK-Blue hTLR4 [11] = assay: Activation of AP-1 in LPS-stimulated HEK-Blue hTLR4 cells assessed as increase in release of SEAP reporter protein level incubated for 18 hrs by QUANTI-blue assay; type: cell-based; conditions: Homo sapiens, filed as activator
In short: as §1

[12] = target: Toll-like receptor 4 (Homo sapiens) (UniProt O00206); assay: Activation of human TLR4 in IL-1beta stimulated HEK-Blue Null cells assessed as NF-kappaB activation at 0.1 to 25 uM incubated for 18 hrs by QUANTI- blue assay; type: tissue-based; conditions: dose 0.1-25 µM
In short: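 HEK-Blue Null cells, which carry the SEAP reporter but lack LPS receptors, were given compound (0.1–25 μM) for 18 h. SEAP was read by QUANTI-Blue at OD 630 nm and normalized to 100 ng/mL human IL-1β as positive control. Results are the mean percentage of three independent experiments.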

[13] = target: T2, Toll-like receptor 4/MD-2 (Homo sapiens); assay: Binding affinity to NTA sensor chip immobilized recombinant human TLR4/MD2 assessed as association rate constant by surface plasmon resonance analysis; type: protein-complex assay; conditions: filed as agonist
In short: as §3

Macrophage [14] = assay: Induction of IL-1beta production in human THP-1 derived macrophages assessed as accumulation of IL-1beta precursor in cell lysates at 20 uM measured up to 18 hrs by ELISA; type: functional, subcellular; conditions: time hrs <=18
In short: as §2

Mus musculus [15] = assay: Immuno-adjuvant activity in C57BL/6 mouse assessed as increase in levels of anti-ova total IgG in sera at 10 ug administered subcutaneously on day 1 and as booster dose on day 22 in presence of ovalbumin and […] by ELISA; type: functional, organism-based; conditions: dose 10.0 µg
In short: (§6)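 Female C57BL/6 mice (n = 8) given 50 μL s.c. in the flank of 500 μg endotoxin-depleted OVA mixed with 10 μg adjuvant in PBS. Booster on opposite flank day 22; OVA-only control group. Tail-vein sera taken days 21 and 41, serially diluted 1:100–1:12 800 and assayed by ELISA on OVA-coated plates (4 μg/mL). Detection with HRP anti-mouse IgG, TMB, A450.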

[16] = target: Toll-like receptor 2 (Homo sapiens) (UniProt O60603); assay: Agonist activity human TLR2 in PAM2CSK4 stimulated HEK-Blue hTLR2 cells at 0.1 to 25 uM incubated for 18 hrs by QUANTI-blue assay; type: cell-based; conditions: dose 0.1-25 µM
Chain of Toll-like receptor 2 (Homo sapiens) (O60603 whole entry): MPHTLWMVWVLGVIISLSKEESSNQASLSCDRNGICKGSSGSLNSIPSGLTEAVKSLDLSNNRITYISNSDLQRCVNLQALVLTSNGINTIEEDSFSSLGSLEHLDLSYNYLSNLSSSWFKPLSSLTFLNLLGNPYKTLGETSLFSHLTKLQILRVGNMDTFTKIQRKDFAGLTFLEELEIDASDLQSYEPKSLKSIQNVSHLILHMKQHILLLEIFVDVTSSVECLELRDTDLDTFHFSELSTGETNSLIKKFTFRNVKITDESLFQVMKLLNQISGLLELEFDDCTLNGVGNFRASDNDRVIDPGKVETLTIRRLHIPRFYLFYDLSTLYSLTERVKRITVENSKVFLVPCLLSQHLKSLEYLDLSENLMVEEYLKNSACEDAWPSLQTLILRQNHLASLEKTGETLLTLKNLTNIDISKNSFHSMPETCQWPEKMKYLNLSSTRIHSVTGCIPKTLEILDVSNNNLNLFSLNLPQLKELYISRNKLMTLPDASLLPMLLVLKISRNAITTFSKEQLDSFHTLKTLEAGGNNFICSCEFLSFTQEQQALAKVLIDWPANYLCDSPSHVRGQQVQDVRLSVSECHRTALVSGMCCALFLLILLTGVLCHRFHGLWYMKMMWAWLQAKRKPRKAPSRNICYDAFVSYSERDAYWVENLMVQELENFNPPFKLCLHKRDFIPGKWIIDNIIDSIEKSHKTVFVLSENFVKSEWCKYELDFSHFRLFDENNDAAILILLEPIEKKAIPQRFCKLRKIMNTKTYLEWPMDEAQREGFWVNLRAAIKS
In short: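 HEK-Blue hTLR2 cells exposed 18 h to compound (0.1–25 μM); SEAP in supernatant by QUANTI-Blue at OD 630 nm. Values normalized to PAM2CSK4 (10 ng/mL, 18 h) and expressed as mean percentage of three independent experiments.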

[17] = target: T2, Toll-like receptor 4/MD-2 (Homo sapiens); assay: Binding affinity to NTA sensor chip immobilized recombinant human TLR4/MD2 assessed as dissociation rate kinetics by surface plasmon resonance analysis; type: protein-complex assay; conditions: filed as agonist
In short: as §3

Mus musculus [18] = assay: Immuno-adjuvant activity in C57BL/6 mouse assessed as increase in levels of anti-ova total IgG in sera at 10 ug administered subcutaneously in presence of ovalbumin and measured 21 days post immunization by ELISA; type: functional, organism-based; conditions: dose 10.0 µg, time 21.0 day
In short: as §6

[19] = Toxicity in C57BL/6 […] assessed as local response at injection site at 10 ug observed daily for 7 days; conditions: mouse, in vivo, 168 h; dose 10 µg, time 7 day
In short: as §5

[20] = Toxicity in C57BL/6 […] assessed as state of alertness at 10 ug observed daily for 7 days; conditions: mouse, in vivo, 168 h; dose 10 µg, time 7 day
In short: as §5

[21] = target: T1, Nuclear factor NF-kappa-B complex (Homo sapiens); assay: Activation of NF-kappaB in LPS-stimulated HEK-Blue hTLR4 cells assessed as increase in release of SEAP reporter protein level incubated for 18 hrs by QUANTI-blue assay; type: cell-based; conditions: filed as activator
In short: as §1

Macrophage [22] = assay: Activation of TRIF dependent pathway in human THP-1 derived macrophages assessed as increase in IRF3 phosphorylation at 10 uM measured up to 3 hrs by immunoblotting analysis; type: tissue-based; conditions: time hrs <=3
In short: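 Differentiated THP-1 macrophages exposed to compound at 10 μM, alongside S-LPS and R-LPS (100 ng/mL each) and MPLA (1 μg/mL), and collected over a time course. Lysates were immunoblotted for phospho-IRF3 (Ser386) with β-actin as loading control and detected by chemiluminescence.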

Macrophage [23] = assay: Activation of TRIF dependent pathway in human THP-1 derived macrophages assessed as increase in IFNbeta mRNA expression measured 2 hrs post treatment by real-time PCR

CCCCCCCCCCCCCC(=O)N[C@H]1[C@@H](OP(=O)(O)O)O[C@H](COP(=O)(O)O)[C@@H](OC(=O)CCCCCCCCCCCCC)[C@@H]1OC(=O)CCCCCCCCCCCCC
Activity [1]: inactive
Activity [2]: inactive
Activity (HEK-Blue hTLR4 [3]): inactive

CCCCCCCCCCCCCC(=O)N[C@H]1[C@@H](OP(=O)([O-])[O-])O[C@H](CO)[C@@H](OC(=O)CCCCCCCCCCCCC)[C@@H]1OC(=O)CCCCCCCCCCCCC.[Na+].[Na+]
Activity (Macrophage [4]): inactive
Rmax [5]: 8.15 RU
Activity [6]: Active
Activity [7]: Non-Toxic
Activity [1]: inactive
Activity [8]: Active
Activity [9]: Dose-Dependent Effect
Activity (Macrophage [10]): inactive
Activity (HEK-Blue hTLR4 [11]): Dose-Dependent Effect
Activity [12]: inactive
Ka [13]: 3.84 10^3(1/Ms)
Activity (Macrophage [14]): Active
Activity (Mus musculus [15]): Active
Activity [16]: inactive
Kdiss [17]: 7.09 10^-4/s
Activity (Mus musculus [18]): Active
Activity [19]: Non-Toxic
Activity [20]: Non-Toxic
Activity [21]: Dose-Dependent Effect
Activity (Macrophage [22]): inactive
Activity (Macrophage [23]): inactive
